Bioassay records (PubChem)
In the library only some 2.4% were active in any assay of this set; here they are far more common.
NPY Y2 blocker: NPY-Y2 (human) receptor antagonism; 0.99% of 140,000 active; P49146; inhibition, % at 2.7 µM; NPY-Y2 expressing cells, antagonist mode; in the data active means inhibition above about 17%;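 further: 0% = vehicle with agonist challenge and 100% = reference antagonist with challenge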
NPY1 pot ag: human NPY-Y1 potentiation or agonism, primary screen; AID 1304; 0.37% of 220,000 active; activation, % at 3.6 µM; NPY-Y1 expressing cells, potentiator/agonist activation; in the data active means activation above about 33%, passing the limit was not always enough;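 further: cells stimulated with NPY at EC10 then isoproterenol at EC100; 0% = low agonist plus stimulus and 100% = saturating agonist plus stimulus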
S1P4 ag: activates the human S1P4 receptor. O95977. S1P4-expressing cell line, agonist reporter assay. activation, % at 4.98 µM. 0.35% of 220,000 active. AID 1509; in the data active means activation above about 11%;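 further: 0% = DMSO vehicle and 100% = reference agonist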
Target sequence (O95977 whole entry, looked up): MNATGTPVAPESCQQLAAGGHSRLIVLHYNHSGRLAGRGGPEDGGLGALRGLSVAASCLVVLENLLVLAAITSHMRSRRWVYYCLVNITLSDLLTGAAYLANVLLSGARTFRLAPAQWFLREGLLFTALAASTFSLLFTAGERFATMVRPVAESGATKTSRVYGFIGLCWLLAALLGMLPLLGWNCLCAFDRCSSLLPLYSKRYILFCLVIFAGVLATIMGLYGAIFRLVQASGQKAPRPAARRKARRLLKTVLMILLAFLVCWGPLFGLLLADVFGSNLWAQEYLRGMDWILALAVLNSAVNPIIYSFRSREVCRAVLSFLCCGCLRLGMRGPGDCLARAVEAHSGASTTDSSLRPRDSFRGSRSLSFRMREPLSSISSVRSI
NPY Y1 blocker: NPY-Y1 (human) receptor antagonism; HEK293-CNG Y1 cells, membrane potential fluorescence; NPY at EC95, then isoproterenol; P25929; inhibition, % at 3.6 µM; 1% of 200,000 active; AID 1040;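 active means inhibition above the campaign mean inhibition of all tested compounds plus 3 SD, cut at about 20% in these data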;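 further: 0% = DMSO wells given NPY plus isoproterenol and 100% = isoproterenol alone without NPY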
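Material: HEK293 cells with Y1 receptor plus CNG channel; times: compound incubation 1 h at room temperature, readout 45 min post-stimulation; signal: fluorescence, membrane potential probe; read-out basis: fluorescence ratio normalized to % inhibition between controls; benchmarks: full-block control isoproterenol-only wells, zero-block control NPY plus isoproterenol wells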
NPY2 pot ag: human NPY-Y2 potentiation or agonism, primary screen. 0.45% of 220,000 active. AID 1359. activation, % at 3.6 µM. cells expressing NPY-Y2, potentiator/agonist read-out. P49146; in the data active means activation above about 27%;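 further: cells stimulated with NPY near EC25 plus isoproterenol at EC100; 0% = vehicle plus submaximal agonist and 100% = vehicle plus saturating agonist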
S1P4 antagonist: blocks the human S1P4 receptor; O95977; S1P4-expressing cells, antagonist mode, reporter read-out; inhibition, % at 4.98 µM; 0.26% of 220,000 active; in the data active means inhibition above about 29%;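 further: 0% = wells stimulated with agonist and 100% = vehicle wells without agonist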
* hit, by the source's call.

Screening O=C1CSC2(CCCCC2)N1CCO returned NPY Y2 blocker -1, NPY1 pot ag 13, S1P4 ag 1, NPY Y1 blocker 0, NPY2 pot ag -10 and S1P4 antagonist -1.
`CC(NC(=O)C1CCC(C(C)(C)C)CC1)C(c1ccccc1)N1CCOCC1` (configuration not stated) gave NPY1 pot ag 6, S1P4 ag 2, NPY Y1 blocker -1, NPY2 pot ag -3 and S1P4 antagonist 15.
Screening O=c1cc(-c2ccccc2Cl)oc2c(NS(=O)(=O)c3cc(Cl)cc(Cl)c3O)ccc(O)c12 returned NPY Y2 blocker 2, NPY1 pot ag 56*, S1P4 ag 0, NPY Y1 blocker -5, NPY2 pot ag 41* and S1P4 antagonist 5.
CCCCn1c(SCC(=O)Nc2nccs2)nc2ccccc2c1=O was read as NPY Y2 blocker 1, NPY1 pot ag 11, S1P4 ag 1, NPY Y1 blocker 1, NPY2 pot ag 7 and S1P4 antagonist -15.
For COc1ccc(-c2cc(C(=O)Nc3cc(S(=O)(=O)N4CCOCC4)ccc3N3CCOCC3)c3ccccc3n2)cc1 the results were NPY1 pot ag -18, S1P4 ag 2, NPY Y1 blocker 5, NPY2 pot ag -17 and S1P4 antagonist -1.
Screening COc1cc2c(cc1OC)-c1cc(NC3CCCCC3)nc(=O)n1CC2 returned NPY Y2 blocker 12, NPY1 pot ag -45, S1P4 ag 1, NPY Y1 blocker 33*, NPY2 pot ag -2 and S1P4 antagonist -23.
Screening COc1cccc2c1C(=O)c1c(O)c3c(c(O)c1C2=O)C[C@@](O)(C(C)=O)C[C@@H]3O[C@H]1C[C@H](N)[C@H](O)[C@H](C)O1 returned NPY Y2 blocker 3, NPY1 pot ag -9, S1P4 ag -3, NPY Y1 blocker 2, NPY2 pot ag 8 and S1P4 antagonist 101*.
`Cc1ccc2nc(NC(=O)c3cc(-c4ccco4)nc4ccccc34)sc2c1` gave NPY Y2 blocker 56*, NPY1 pot ag -146, S1P4 ag -1, NPY Y1 blocker 54*, NPY2 pot ag -121 and S1P4 antagonist -8.
For N#Cc1nc(COc2ccccc2)oc1N1CCN(Cc2ccccc2)CC1 the results were NPY Y2 blocker 28*, NPY1 pot ag -24, S1P4 ag -2, NPY Y1 blocker 21*, NPY2 pot ag -15 and S1P4 antagonist 12.
`O=C(COc1cccc2ccccc12)NNC(=O)[C@@H]1CCCC[C@@H]1C(=O)O` gave NPY Y2 blocker 5, NPY1 pot ag -16, S1P4 ag 2, NPY Y1 blocker 10, NPY2 pot ag -20 and S1P4 antagonist -2.
Screening COc1ccc(CNCc2cccc(Oc3ccccc3)c2)cc1 returned NPY1 pot ag -42, S1P4 ag -2, NPY Y1 blocker 21*, NPY2 pot ag -42 and S1P4 antagonist 28.
CCOC(=O)C1CCCN(Cc2ccccc2OCC)C1 (configuration not stated) was read as NPY Y2 blocker 4, NPY1 pot ag -1, S1P4 ag 0, NPY Y1 blocker 0, NPY2 pot ag -10 and S1P4 antagonist 5.
Screening COc1ccc(CN(C(=O)c2cccs2)C(C(=O)NC2CCCCC2)c2ccc3ncccc3c2)cc1 (configuration not stated) returned NPY Y2 blocker 2, NPY1 pot ag -9, S1P4 ag 0, NPY Y1 blocker 5, NPY2 pot ag 0 and S1P4 antagonist -26.
Screening Cc1cccc(N2C(=O)C(Oc3ccc(Cl)cc3Cl)C2C=O)c1C (configuration not stated) returned NPY Y2 blocker -2, NPY1 pot ag 54*, S1P4 ag 2, NPY Y1 blocker 0, NPY2 pot ag 10 and S1P4 antagonist -36.
COc1ccc(/C=C/C(=O)NCc2c(C)nn(C)c2C)cc1COc1ccc(Br)cc1 was read as NPY Y2 blocker 1, NPY1 pot ag 8, S1P4 ag 0, NPY Y1 blocker 3, NPY2 pot ag 6 and S1P4 antagonist 0.
Screening C/C(=N\NC(=O)CNc1cccc(C)c1)c1ccc(Br)s1 returned NPY Y2 blocker 1, NPY1 pot ag 12, S1P4 ag 2, NPY Y1 blocker 5, NPY2 pot ag -6 and S1P4 antagonist -9.
Screening C(=C\c1ccccc1)/CSc1nnc(-c2ccccn2)n1Cc1ccco1 returned NPY Y2 blocker 20*, NPY1 pot ag -56, S1P4 ag 2, NPY Y1 blocker 21*, NPY2 pot ag -11 and S1P4 antagonist 1.
`COc1cccc(-n2c(CN3CCN(c4ccccn4)CC3)nc3ccc([N+](=O)[O-])cc3c2=O)c1` gave NPY1 pot ag 4, S1P4 ag 0, NPY Y1 blocker -3, NPY2 pot ag 12 and S1P4 antagonist -19.
Screening Cc1cccc(OCC(O)Cn2c(=N)n(CCN3CCCCC3)c3ccccc32)c1 (configuration not stated) returned NPY Y2 blocker 84*, NPY1 pot ag -49, S1P4 ag -1, NPY Y1 blocker 57*, NPY2 pot ag -41 and S1P4 antagonist -10.
Screening COc1ccc(CNC(=O)c2cc3c(=O)n4ccccc4nc3n(Cc3ccco3)c2=N)cc1 returned NPY Y2 blocker 6, NPY1 pot ag 8, S1P4 ag -1, NPY Y1 blocker 8, NPY2 pot ag 12 and S1P4 antagonist 8.
For O=c1c2ccccc2nnn1CSc1ccc2ccccc2n1 the results were NPY Y2 blocker 4, NPY1 pot ag -1, S1P4 ag -2, NPY Y1 blocker 1, NPY2 pot ag -3 and S1P4 antagonist -1.
CCOCCCNS(=O)(=O)c1ccc2c(c1)CCN2C(C)=O was read as NPY Y2 blocker 1, NPY1 pot ag -7, S1P4 ag -2, NPY Y1 blocker 3, NPY2 pot ag 12 and S1P4 antagonist 2.
`CCC(C)(C)NC(=O)C(c1ccccc1)N(Cc1cccs1)C(=O)Cn1nnc2ccccc21` (configuration not stated) gave NPY Y2 blocker 133*, NPY1 pot ag -328, S1P4 ag 2, NPY Y1 blocker 136*, NPY2 pot ag -187 and S1P4 antagonist 5.
Screening CCc1noc2c1/C(=N\O)CC(c1ccccc1)C2 (configuration not stated) returned NPY Y2 blocker 6, NPY1 pot ag -4, S1P4 ag 1, NPY Y1 blocker 2, NPY2 pot ag -9 and S1P4 antagonist 10.
Cc1ccc(OCCN2CCN(c3nc(NCc4ccco4)c4ccccc4n3)CC2)cc1 was read as NPY Y2 blocker 30*, NPY1 pot ag -58, S1P4 ag 1, NPY Y1 blocker 34*, NPY2 pot ag -7 and S1P4 antagonist -23.
CCOC(=O)c1sc(N(Cc2ccccc2)C(=O)COC(=O)c2ccc(O)cc2)nc1C was read as NPY Y2 blocker 26*, NPY1 pot ag -37, S1P4 ag 0, NPY Y1 blocker 42*, NPY2 pot ag -35 and S1P4 antagonist -23.
`Cn1cnnc1SCCCN1C(=O)c2cccc3cccc(c23)C1=O` gave NPY1 pot ag 16, S1P4 ag 3, NPY Y1 blocker 10, NPY2 pot ag 6 and S1P4 antagonist 6.
